According to ChEMBL document CHEMBL1138288, “2-phenylimidazopyridines, a new series of Golgi compounds with potent antiviral activity” (J Med Chem, 2007):

Experiments:
Modoc virus = test: Antiviral activity against Modoc virus-infected HeLa-H1 cells; type: functional, organism-based
Vaccinia virus = test: Antiviral activity against Vaccinia virus-infected Vero cells; type: functional, organism-based, Orthopoxvirus vaccinia
San Angelo virus = test: Antiviral activity against San Angelo virus-infected Vero cells; type: functional, organism-based
[1] = tested on: Vesicular stomatitis virus; test: Antiviral activity against VSV-infected Vero cells; type: functional, organism-based
[2] = Inhibition of IgE production in antigen-sensitized BALB/c mouse spleen cells; type: functional, tissue-based
[3] = tested on: California encephalitis virus; test: Antiviral activity against California encephalitis virus-infected Vero cells; type: functional, cell-based
Enterovirus = test: Antiviral activity against Rhinovirus-infected HeLa-H1 cells; type: functional, organism-based
Murine hepatitis virus = test: Antiviral activity against mouse hepatitis virus-infected NCTC clone-1469 cells; type: functional, organism-based; conditions: Murine coronavirus
Procedure, shortened: (§1)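 Cells were seeded at about 50 000/well and infected 24 h later at MOI 0.1 or less, with drug added alongside. Once infectivity was evident, cells were washed and stained with methylene blue/carbol fuchsin in methanol for 10 min at room temperature.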

Simian virus 40 = test: Antiviral activity against SV40-infected Vero cells; type: functional, organism-based; conditions: Betapolyomavirus macacae; procedure, shortened: as §1
Human alphaherpesvirus 2 = test: Antiviral activity against HSV2-infected Vero cells; type: functional, organism-based
[4] = Selectivity ratio, IC50 HSV2-infected Vero cells to IC50 for inhibition of IgE production in antigen-sensitized BALB/c mouse spleen cells; type: functional
[5] = Selectivity ratio, IC50 for vaccinia virus-infected Vero cells to IC50 for inhibition of IgE production in antigen-sensitized BALB/c mouse spleen cells; type: functional
[6] = California encephalitis virus, Vero

Row | SMILES | IC50 (Modoc virus) [nM] | IC50 (Vaccinia virus; Orthopoxvirus vaccinia, Vero) [nM] | IC50 (San Angelo virus; San Angelo virus, Vero) [nM] | IC50 [1] [nM] | IC50 ([2]; Mus musculus, BALB/c, Spleen) [nM] | IC50 [3, 6] [nM] | IC50 (Enterovirus; Enterovirus, HeLa H1) [nM] | IC50 (Murine hepatitis virus) [nM] | IC50 (Simian virus 40) [nM] | IC50 (Human alphaherpesvirus 2; Human alphaherpesvirus 2, Vero) [nM] | Ratio IC50 [4] | Ratio IC50 [5] | IC50 (Vaccinia virus; vero) [nM] | IC50 (San Angelo virus; vero) [nM] | IC50 [2] [nM] | IC50 ([3]; vero) [nM] | IC50 (Enterovirus; hela-h1) [nM] | IC50 (Human alphaherpesvirus 2; vero) [nM]
1 | O=C(Nc1cc2nc(-c3ccc(NC(=O)C45CC6CC(CC(C6)C4)C5)cc3)[nH]c2cn1)c1ccccn1 | 60 | 500 | 60 | 1000 | 10 | 60 | 60 | 60 | > 2000 | 75 |  |  |  |  |  |  |  | 
2 | O=C(Nc1ccc(-c2nc3cc(NC(=O)C4CCCCC4)ccc3[nH]2)cc1)C1CCCCC1 | 50 | 200 | 200 | 1000 | 5 | 200 | 160 | 20 | 1000 | 170 |  |  |  |  |  |  |  | 
3 | O=C(Nc1ccc(-c2nc3cc(NC(=O)C45CC6CC(C4)C(O)C(C6)C5)ncc3[nH]2)cc1)C12CC3CC(CC(C3)C1)C2 (configuration not stated) | 20 | 400 | 60 | > 2000 | 0.15 | 60 | 20 | 200 | 1000 | 90 |  |  |  |  |  |  |  | 
4 | O=C(Nc1ccccn1)c1ccc2[nH]c(-c3ccc(NC(=O)C45CC6CC(CC(C6)C4)C5)cc3F)nc2c1 | 60 | 600 | 200 | > 2000 | 10 | 200 | 400 | 60 | > 2000 | 150 |  |  |  |  |  |  |  | 
5 | O=C(NC12CC3CC(CC(C3)C1)C2)c1cc2nc(-c3ccc(NC(=O)C45CC6CC(CC(C6)C4)C5)cc3)[nH]c2cn1 | 100 | 140 | 60 | > 2000 | 10 | 60 | 40 | 20 | > 2000 | 30 |  |  |  |  |  |  |  | 
6 | O=C(NC12CC3CC(CC(C3)C1)C2)c1ccc2[nH]c(-c3ccc(NC(=O)C45CC6CC(CC(C6)C4)C5)cc3)nc2c1 | 60 | 600 | 20 | > 2000 | 5 | 60 | 20 | 20 | > 2000 | 40 |  |  |  |  |  |  |  | 
7 | O=C(Nc1ccc(-c2nc3cc(NC(=O)C45CC6CC(CC(C6)C4)C5)ccc3[nH]2)cc1)C12CC3CC(CC(C3)C1)C2 | 20 | 400 | 60 | > 2000 | 1 | 30 | 60 | 12 | 1200 | 20 |  |  |  |  |  |  |  | 
8 | O=C1C2CC3CC1CC(C(=O)Nc1ccc(-c4nc5cc(NC(=O)C67CC8CC(CC(C8)C6)C7)ncc5[nH]4)cc1)(C3)C2 | > 600 | 400 | 200 | > 2000 | 4 | 200 | > 2000 | 200 | > 2000 | 250 |  |  |  |  |  |  |  | 
9 | O=C(Nc1ccccn1)c1ccc2[nH]c(-c3ccc(NC(=O)[C@]45CC6CC(C4)[C@@H](O)C(C6)C5)cc3)nc2c1 | 400 | 1800 | 135 | > 2000 | 10 | 60 | 200 | 100 | > 2000 | 1500 | 150 | 150 |  |  |  |  |  | 
10 | O=C(Nc1ccccn1)c1ccc2[nH]c(-c3ccc(NC(=O)C45CC6CC(CC(C6)C4)C5)cc3)nc2c1 (stereo in doubt; 1h) | 60 |  |  | > 2000 |  |  |  | 20 | > 2000 |  |  |  | 40 | 20 | 4 | 60 | 20 | 30
11 | O=C(NC12CC3CC(C1)C(=O)C(C3)C2)c1cc2nc(-c3ccc(NC(=O)C45CC6CC(CC(O)(C6)C4)C5)cc3)[nH]c2cn1 | > 600 | > 2000 | 200 | > 2000 | 140 | 200 | 100 | > 600 | > 2000 | > 2000 |  |  |  |  |  |  |  | 
12 | O=C(Nc1ccc(-c2nc3cc(C(=O)NC45CC6CC(CC(C6)C4)C5)ccc3[nH]2)cc1)c1ccc(Cl)c(Cl)c1 | 6 | 20 | 6 | > 2000 | 1 | 20 | 20 | 8 | > 2000 | 20 |  |  |  |  |  |  |  | 
